Experimental data published in ChEMBL document CHEMBL1122278, “Gastric antisecretory 9H-xanthen-9-amines” (1983).

Tests used:
[1] = system: Canis familiaris; assay: Effect on pentagastrin-induced acid secretion in gastric fistula dogs, at 1 mg/kg, iv for 1 h; type: functional, Canis lupus familiaris, Stomach
Summary of the method: (§1)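 Four chronic gastric fistula dogs (11.2–16.2 kg), fasted 24 h, saline infused via saphenous vein, then pentagastrin 8 (μg/kg)/h for maximal stimulation. After 1 h acid plateau, compound given 1 mg/kg iv in PEG 200. Juice collected at 15-min intervals and centrifuged; titratable acid output from volume × titre, as mean ± SE, equivalents per hour.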

[2] = system: Canis familiaris; assay: Effect on pentagastrin-induced acid secretion in gastric fistula dogs, at 1 mg/kg, iv for 3 h; type: functional, Canis lupus familiaris, Stomach; summary of the method: as §1
[3] = system: Rattus norvegicus; assay: Effect of peroral administration of compound on acid secretion inhibition in the PLR; NS means no significant dose response.; type: functional, organism-based
Summary of the method: (§2)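 Rats (male Carworth Farms, 270–360 g) fasted 18 h; compound in PEG 200 by gavage 1 h before pylorus ligation under ether, six per group. Gastric contents collected 2 h post-ligation; pH, volume, titre (NaOH to pH 7.4) measured, output = volume × titre.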

[4] = system: Rattus norvegicus; assay: Antisecretory activity in PLR after pre-incubation in gastric juice at pH 1.0 for 2 min at 15 mg/kg dose, measured as acid output; type: functional
Summary of the method: (§3)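 Male Carworth Farms rats (270–360 g), fasted 18 h with water, pylorus ligated under ether. Compound in PEG 200 (80 mg/mL) added to gastric juice from separate 4-h ligated rats (stored frozen) at 7.5 mg/mL, juice neutralized with 1.0 N NaOH before or after addition, or left untreated (pH 1.0). Given intraduodenally right after ligation. Juice collected 2 h later; volume, titre (NaOH to pH 7.4), output = volume × titre.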

[5] = system: Rattus norvegicus; assay: Antisecretory activity in PLR after pre-incubation in gastric juice at pH 1.0 for 30 min at 15 mg/kg dose, measured as acid output; type: functional; summary of the method: as §3
[6] = system: Rattus norvegicus; assay: Antisecretory activity in PLR after pre-incubation in gastric juice at pH 1.0 for 60 min at 15 mg/kg dose, measured as acid output; type: functional; summary of the method: as §3
[7] = system: Rattus norvegicus; assay: Antisecretory activity in PLR after pre-incubation in neutralized juice for 60 min at 15 mg/kg dose, measured as acid output; type: functional; summary of the method: as §3
[8] = system: Rattus norvegicus; assay: Effect of intraduodenal administration of compound on acid secretion inhibition in the PLR; Value ranges from 0.8-4.8; type: functional
[9] = system: Rattus norvegicus; assay: Effect of intravenous administration of compound on acid secretion inhibition in the PLR; Value ranges from 0.3-2.7; type: functional
Summary of the method: (§4)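 Male Carworth Farms rats (270–360 g), fasted 18 h, pylorus ligated under ether; compound in PEG 200 given intravenously at ligation, six rats per group. Gastric contents taken 2 h after ligation, centrifuged, titrated with NaOH to pH 7.4; output = volume × titre.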

[10] = system: Rattus norvegicus; assay: Effect of peroral administration of compound on acid secretion inhibition in the PLR; Value ranges from 4.7-14.9; type: functional; summary of the method: as §2
[11] = system: Rattus norvegicus; assay: Antisecretory activity in PLR after preincubation in gastric juice at pH 1.0 for 2 min at 15 mg/kg dose, measured as acid titreated; type: functional; summary of the method: as §3
[12] = system: Rattus norvegicus; assay: Antisecretory activity in PLR after pre-incubation in gastric juice at pH 1.0 for 30 min at 15 mg/kg dose, measured as acid titreated; type: functional; summary of the method: as §3
[13] = system: Rattus norvegicus; assay: Antisecretory activity in PLR after pre-incubation in gastric juice at pH 1.0 for 60 min at 15 mg/kg dose, measured as acid titreated; type: functional; summary of the method: as §3
[14] = system: Rattus norvegicus; assay: Antisecretory activity in PLR after pre-incubation in neutralized juice for 60 min at 15 mg/kg dose, measured as acid titreated; type: functional; summary of the method: as §3
[15] = system: Rattus norvegicus; assay: Gastric antisecretory activity in pylorus-ligated rat at a concentration of 50 mg/kg perorally, expressed as increase in mean pH.; type: functional; conditions: route oral
Summary of the method: (§5)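 Male Carworth Farms rats (270–360 g), fasted 18 h with water; compound in PEG 200 by gavage 1 h before pylorus ligation under ether. Killed 2 h after ligation; juice centrifuged, volume and pH measured, supernatant titrated with NaOH to pH 7.4, output = volume × titre. Mean of six to seven animals against controls.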

[16] = system: Rattus norvegicus; assay: Gastric antisecretory activity in pylorus ligated rat at a concentration of 50 mg/kg perorally, expressed as % decrease in mean titratable acid output of gastric juice in treated vs. control groups.; type: functional; conditions: route oral; summary of the method: as §5
[17] = system: Rattus norvegicus; assay: Antisecretory activity in PLR after pre-incubation in gastric juice at pH 1.0 for 2 min at 15 mg/kg dose, measured as volume; type: functional; summary of the method: as §3
[18] = system: Rattus norvegicus; assay: Antisecretory activity in PLR after preincubation in gastric juice at pH 1.0 for 60 min at 15 mg/kg dose, measured as volume; type: functional; summary of the method: as §3
[19] = system: Rattus norvegicus; assay: Antisecretory activity in PLR after pre-incubation in neutralized juice for 60 min at 15 mg/kg dose, measured as volume; type: functional; summary of the method: as §3
[20] = system: Rattus norvegicus; assay: Effect of intraduodenal administration of compound on acid secretion inhibition in the PLR; Value ranges from 1.4-7.8; type: functional
[21] = system: Rattus norvegicus; assay: Effect of intravenous administration of compound on acid secretion inhibition in the PLR; Value ranges from 0.9-5.3; type: functional; summary of the method: as §4
[22] = system: Canis familiaris; assay: Effect on pentagastrin-induced acid secretion in gastric fistula dogs, at 1 mg/kg, iv for 2 h; type: functional, Canis lupus familiaris, Stomach; summary of the method: as §1
[23] = system: Rattus norvegicus; assay: Antisecretory activity in PLR after pre-incubation in gastric juice at pH 1.0 for 30 min at 15 mg/kg dose, measured as volume

For `CCN1CCCC(NC2c3ccccc3Oc3ccccc32)C1` (stereo unspecified), the Acid output [1] was 3.37 u equiv hr-1, the Change [1] was -72% and the Acid output [2] was 4.6 u equiv hr-1. For the same molecule, the Change [2] was -62%, the ED50 [3] was “Not significant” and the Acid output [4] was 191 u equiv 2hr-1. It also gave an Acid output [5] of 367 u equiv 2hr-1, an Acid output [6] of 324 u equiv 2hr-1 and an Acid output [7] of 70 u equiv 2hr-1. For the same molecule, the ED50 [8] was 2.3 mg/kg, the ED50 [9] was 1.2 mg/kg and the ED50 [10] was 8.9 mg/kg. For the same molecule, the Acid titer [11] was 43 m equiv l-1, the Acid titer [12] was 62 m equiv l-1 and the Acid titer [13] was 59 m equiv l-1. For the same molecule, the Acid titer [14] was 26 m equiv l-1, the “Delta pH” value [15] was 5.6 and the “Delta TAO” value [16] was 98. For the same molecule, the Volume [17] was 4.6 mL, the Volume [18] was 5.6 mL and the Volume [19] was 2.5 mL. It also gave an ED50 [20] of 3.8 mg/kg, an ED50 [21] of 2.3 mg/kg and an Acid output [22] of 2.46 u equiv hr-1. It also gave a Change [22] of -80% and a Volume [23] of 6 mL.
